Active and inactive are the calls of the source.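 Rule for the calls, unless noted: active = duplicate-averaged activation above buffer control mean plus 5 SD of those controls; inactive = the rest.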

Assay [1] can be described thus: nonspecific flux increase, KCNQ1-free cells – parental CHO cells, counter-screen for KCNQ1 potentiator project (AID 493006). As to conditions: parental CHO-K1 cells, FluxOR thallium flux, at 10 µM; active compounds read high. Summed up: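 Assay system: Untransfected host CHO-K1 cells with FluxOR thallium dye | Probe or stimulus: Potassium/thallium depolarization pulse | Schedule: Overnight 37 °C plating, 90 min RT dye, 20 min compound | Detection: Kinetic thallium-flux fluorescence | Read-out: Max-minus-min fluorescence over baseline, percent of buffer-to-R-L3 span | Benchmarks: Low control buffer, high control R-L3 activator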
(The purpose of a counterscreen is to sort out artefacts and off-target activity.)

Assay [2] concerns the target Potassium voltage-gated channel subfamily KQT member 1 (Homo sapiens) (UniProt P51787). The experiment in a line: enhancement of KCNQ1 channel thallium flux – FluxOR thallium flux, CHO cells, duplicates, confirmation (AID 493007;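 active = potentiation averaged over duplicate wells exceeding buffer-only control mean by more than 3 SD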;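 for outcome: cells depolarized by a potassium plus thallium sulfate stimulus after compound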). The settings on record: KCNQ1 cell line, FluxOR thallium flux fluorescence, at 10 µM; active compounds read high, % of reference activator effect, buffer zero. A digest of the protocol:
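Material: KCNQ1-expressing CHO cell line; Incubation: FluxOR dye loading 90 min, compound exposure 20 min, room temperature; Detection: FluxOR Tl+ flux fluorescence, 10 s baseline plus 110 s recording; Read-out: percent activation between buffer and R-L3 responses; Control set: buffer-only wells as 0% and R-L3 activator as 100%; Replication: duplicate wells per compound.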

Assay [3] has as its target Potassium voltage-gated channel subfamily KQT member 2 (Rattus norvegicus) (UniProt O88943). As to the kind of experiment: KCNQ2 thallium flux enhancement – KCNQ2-CHO-K1 cells, selectivity assay for KCNQ1 potentiator project (AID 493009;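 active = mean duplicate potentiation above the buffer control mean plus 5 SD of buffer wells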;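 note: assay conditions were tuned for KCNQ1 rather than KCNQ2 modulators; signal is max minus min fluorescence divided by baseline after thallium stimulus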). As to conditions: FluxOR thallium flux fluorescence, at 10 µM; active compounds read high, scaled: buffer 0, activator control 100.
Assay [4] addresses Potassium voltage-gated channel subfamily KQT member 1 (Homo sapiens) (UniProt P51787). As to the kind of experiment: KCNQ1 activators by electrophysiology – IonWorks patch clamp, KCNQ1-CHO cells, orthogonal assay for KCNQ1 potentiator project, confirmation (AID 493184;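 active = current rise at least 3 SD above the untreated control mean in each of two repeat wells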;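 for current potentiation: percent change of the same well's current before compound addition so 0% = no change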). The settings on record: automated patch clamp current, at 10 µM; active compounds read high. A digest of the protocol: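 assay system = KCNQ1-expressing CHO cells | medium = external bath solution at pH 7.4 | probe or stimulus = 2,000 ms depolarization, -90 to +40 mV | compound dosing = 10 µM final, single point | measured by = automated voltage clamp, amphotericin B perforated patch | measure = percent current increase versus pre-compound level | replication = duplicates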
(In general: In patch-clamp work, channel activity is measured electrically.)

Sequence of Potassium voltage-gated channel subfamily KQT member 1 (Homo sapiens) (P51787 whole entry, looked up): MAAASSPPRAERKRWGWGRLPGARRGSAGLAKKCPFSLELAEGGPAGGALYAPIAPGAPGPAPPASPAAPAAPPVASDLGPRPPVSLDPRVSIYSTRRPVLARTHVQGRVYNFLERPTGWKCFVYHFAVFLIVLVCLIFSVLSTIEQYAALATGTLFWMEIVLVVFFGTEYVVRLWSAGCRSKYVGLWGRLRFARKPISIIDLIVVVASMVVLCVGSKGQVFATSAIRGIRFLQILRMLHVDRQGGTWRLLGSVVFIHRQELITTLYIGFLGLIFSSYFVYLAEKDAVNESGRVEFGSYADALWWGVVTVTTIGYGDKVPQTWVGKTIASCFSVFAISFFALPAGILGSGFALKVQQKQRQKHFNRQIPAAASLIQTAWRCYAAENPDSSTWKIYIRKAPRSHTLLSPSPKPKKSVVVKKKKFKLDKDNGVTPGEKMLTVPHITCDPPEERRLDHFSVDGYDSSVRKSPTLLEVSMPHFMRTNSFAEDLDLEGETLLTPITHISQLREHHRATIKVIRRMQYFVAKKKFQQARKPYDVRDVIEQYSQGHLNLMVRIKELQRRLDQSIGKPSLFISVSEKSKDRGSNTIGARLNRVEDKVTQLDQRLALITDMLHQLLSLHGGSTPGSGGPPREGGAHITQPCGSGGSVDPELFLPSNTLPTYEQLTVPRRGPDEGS
Sequence of Potassium voltage-gated channel subfamily KQT member 2 (Rattus norvegicus) (O88943 whole entry, looked up): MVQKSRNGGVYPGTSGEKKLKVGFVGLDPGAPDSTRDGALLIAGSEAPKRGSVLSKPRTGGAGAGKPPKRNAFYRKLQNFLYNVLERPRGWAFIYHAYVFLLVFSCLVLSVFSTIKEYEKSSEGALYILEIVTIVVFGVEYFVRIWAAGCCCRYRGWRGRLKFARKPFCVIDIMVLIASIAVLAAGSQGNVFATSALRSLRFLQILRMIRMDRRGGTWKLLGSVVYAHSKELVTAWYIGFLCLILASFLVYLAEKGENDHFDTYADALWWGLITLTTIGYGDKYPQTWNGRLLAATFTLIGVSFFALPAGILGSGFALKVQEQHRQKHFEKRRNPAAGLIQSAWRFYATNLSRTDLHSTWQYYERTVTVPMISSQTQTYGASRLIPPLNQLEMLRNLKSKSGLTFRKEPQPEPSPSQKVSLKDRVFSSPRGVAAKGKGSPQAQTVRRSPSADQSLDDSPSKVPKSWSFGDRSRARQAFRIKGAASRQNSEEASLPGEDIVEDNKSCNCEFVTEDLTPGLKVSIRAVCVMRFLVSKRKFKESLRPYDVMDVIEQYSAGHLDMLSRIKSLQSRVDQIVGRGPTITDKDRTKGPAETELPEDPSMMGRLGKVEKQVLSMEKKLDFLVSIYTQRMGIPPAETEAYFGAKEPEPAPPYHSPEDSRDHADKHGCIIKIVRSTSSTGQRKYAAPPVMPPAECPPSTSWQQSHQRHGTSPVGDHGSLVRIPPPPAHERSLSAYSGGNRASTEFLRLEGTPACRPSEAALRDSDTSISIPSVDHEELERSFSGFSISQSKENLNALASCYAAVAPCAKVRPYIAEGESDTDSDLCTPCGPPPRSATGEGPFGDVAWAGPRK

Take `Cn1ncc2c(O/N=C(\N)c3ccc(C(F)(F)F)cc3)ncnc21`: the outcome in assay [1], in assay [2], in assay [3] and in assay [4] was inactive.
As for `CCOC(=O)c1c(-c2ccccc2)csc1NC(=S)NC`, in assay [1], the activation was 286% (active). The potentiation in assay [2] was 130% (active); in assay [3] it was 324% (active). In addition, the result in assay [4] was inactive.
On the same counts, the results for `CCCCCCCCCCCCN1[C@@H](CC(=O)O)c2cc(F)ccc2S1(=O)=O` are 230% (active), 76% (active), 190% (active) and “inactive”.
The corresponding values for `O=C(c1c[nH]c(C(=O)C(Cl)(Cl)Cl)c1)c1ccc(F)cc1Cl` are 145% (active), 47% (active), 160% (active) and “inactive”.
Take `Cc1cccc(C(=O)NC(=S)N(C)C2CCCCC2)c1`: the activation in assay [1] was 268% (active). Also, the potentiation in assay [2] is 72.5% (active); in assay [3], 326% (active). Besides, the result in assay [4] was inactive.
As to `Cc1ccc(Cc2cnc(N3C(=N)SC(c4ccccc4)C3=O)s2)cc1` (stereo not given), the result in assay [1], in assay [2], in assay [3] and in assay [4] was inactive.
Consider `CC1CCc2sc(-c3n[nH]c(=S)o3)cc2C1` (stereo not given), for which, in assay [1], the activation is 207% (active). Further, the potentiation in assay [2] is 30% (active); in assay [3] it was 179% (active). In addition, the outcome in assay [4] was inactive.
`COc1ccc(-n2nnnc2-c2ccccc2)cc1`: the outcome in assay [1], in assay [2], in assay [3] and in assay [4] was inactive.
With `O=C(NCc1ccccn1)c1ccc(COc2ccc(Cl)cc2)o1`, in assay [1], the activation is 138% (active). The potentiation in assay [2] is 26.5% (active); in assay [3], 156% (active). In assay [4], the result was inactive.
With `O=C(Oc1c(-c2ccco2)oc2ccccc2c1=O)c1cccnc1`, the result in assay [1] and in assay [4] was inactive. Further, the potentiation is 39.5% (active) in assay [2] and 187% (active) in assay [3].
As to `COC(=O)c1sc(-c2ccccc2)cc1NC(=O)C1CC1`, the result in assay [1], in assay [2], in assay [3] and in assay [4] was inactive.
Turning to `COc1ccc(-c2nc(CS(=O)CC(=O)NC3CCCC3)c(C)o2)cc1OC` (stereo not given), the activation in assay [1] was 168% (active). The potentiation is 85% (active) in assay [2] and 244% (active) in assay [3]. Moreover, the outcome in assay [4] was inactive.
The corresponding values for `CCC(C)[C@H](N)c1nnc(SCC(=O)Nc2cccc(Cl)c2)o1` (stereo not given in full) are 210% (active), 39.5% (active), 162% (active) and “inactive”.
On to `COc1ccc(C(=O)N2CCC(N3CCN(c4ccccc4)CC3)CC2)cc1`, for which the outcome in assay [1], in assay [2], in assay [3] and in assay [4] was inactive.
Turning to `Cc1ccc(-c2ccc(C3C(C#N)=C(N)Oc4n[nH]c(C)c43)o2)cc1` (stereo not given), the outcome in assay [1], in assay [2], in assay [3] and in assay [4] was inactive.
In the case of `Cc1[nH]n(C(N)=S)c(=O)c1N=Nc1ccc2ccccc2c1`, the activation in assay [1] was 150% (active). Further, the potentiation in assay [2] is 238% (active); in assay [3], 628% (active). The result in assay [4] was inactive.
Take `O=C(CSc1cccc[n+]1[O-])c1cc(Cl)ccc1Cl`: the result in assay [1], in assay [2], in assay [3] and in assay [4] was inactive.
`O=c1c(-c2ccccc2)[n+]([O-])c2ccccc2n1O`: the outcome in assay [1], in assay [2], in assay [3] and in assay [4] was inactive.
With `Cc1cc(Cl)ccc1OCC(=O)N/N=C1\CC2C=CCC12` (stereo not given), the result in assay [1], in assay [2], in assay [3] and in assay [4] was inactive.
With `COCCN(C(=O)COC(=O)/C=C/c1cccs1)c1c(N)n(Cc2ccccc2)c(=O)[nH]c1=O`, the result in assay [1], in assay [2], in assay [3] and in assay [4] was inactive.
Consider `Cc1cc(C)n(/N=C/c2cc(Cl)cc(Cl)c2O)c(=O)c1`, for which the result in assay [1], in assay [2], in assay [3] and in assay [4] was inactive.
With `COc1ccc(/C=C2\SC(=Nc3ccccc3OC)NC2=O)cc1`, the outcome in assay [1], in assay [2], in assay [3] and in assay [4] was inactive.
Turning to `Cn1c(=O)n(CCc2ccccc2)c2ccccc21`, the result in assay [1], in assay [2], in assay [3] and in assay [4] was inactive.
For the compound `Cc1ccc(-c2cc(-c3n[nH]c(=S)o3)c3ccccc3n2)cc1`, the activation in assay [1] was 468% (active). Further, the potentiation in assay [2] is 260% (active); in assay [3], 512% (active). The current potentiation in assay [4] is 18.8% (active).
Regarding `CC(C)c1ccc(/C=C2\SC(N3CCOCC3)=NC2=O)cc1`, the outcome in assay [1], in assay [2] and in assay [4] was inactive. Moreover, the potentiation in assay [3] is 146% (active).
Consider `CCC(C)c1ccccc1OCCCNC1CCCC1` (stereo not given), for which the outcome in assay [1], in assay [2], in assay [3] and in assay [4] was inactive.
With `CC1CN(C(=S)NC(=O)c2ccc(Cl)cc2)CC(C)O1` (stereo not given), the activation in assay [1] is 144% (active). Moreover, the potentiation was 24% (active) in assay [2] and 152% (active) in assay [3]. Also, in assay [4], the result was inactive.
As for `Cc1c(Cl)cccc1NC(=O)Cn1c(CCC(=O)O)ccc1-c1ccccc1`, the outcome in assay [1], in assay [2], in assay [3] and in assay [4] was inactive.
As to `FC(F)(F)c1cc(N2CCNCC2)c2ccccc2n1`, the result in assay [1], in assay [2], in assay [3] and in assay [4] was inactive.
Regarding `O=C(O)CSc1cc(NS(=O)(=O)c2ccc(Br)cc2)c2ccccc2c1O`, the result in assay [1], in assay [2], in assay [3] and in assay [4] was inactive.

The values are drawn from PubChem BioAssay.
